Out of some 300,000 compounds screened, about 120 (0.04%) were called active.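 The calls were made as follows: active = more than half of replicate wells score below -50%, meaning over 50% inhibition versus plate controls; inconclusive = some replicates but at most half score below -50%; inactive = no replicate scores below -50%.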 This excerpt belongs to a sample that is enriched for actives.
What follows are molecules tested against Glycogen synthase kinase-3 beta (Homo sapiens) (UniProt P49841) (assay: blockers of GSK3B enzyme activity – biochemical, cell-free homogeneous, HTS, primary screen (AID 2097;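 also: 0% = median DMSO wells and -100% = median GW8510 positive control wells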)). Conditions: GST-GSK3beta kinase, ADP-Glo luminescence, 60 min; at 10 µM; hits give low values.
Sequence of Glycogen synthase kinase-3 beta (Homo sapiens) (P49841 whole entry, looked up, the tested form may be a part): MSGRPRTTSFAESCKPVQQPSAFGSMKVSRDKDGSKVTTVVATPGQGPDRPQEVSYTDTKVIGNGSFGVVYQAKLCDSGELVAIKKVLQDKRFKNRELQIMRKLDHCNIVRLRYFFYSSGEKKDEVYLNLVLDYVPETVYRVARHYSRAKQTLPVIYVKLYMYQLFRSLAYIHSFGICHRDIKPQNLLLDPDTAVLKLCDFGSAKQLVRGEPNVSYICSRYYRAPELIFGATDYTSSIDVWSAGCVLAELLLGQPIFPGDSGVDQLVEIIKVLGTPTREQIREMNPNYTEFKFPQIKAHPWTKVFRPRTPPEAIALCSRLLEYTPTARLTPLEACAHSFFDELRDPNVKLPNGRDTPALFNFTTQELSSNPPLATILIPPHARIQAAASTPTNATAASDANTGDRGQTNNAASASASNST
Method in brief: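 Assay system: GST-fused GSK3beta enzyme, cell-free / Medium: Tris pH 7.5 buffer with MgCl2, DTT, BSA, heparin / Also added: peptide substrate plus 25 µM ATP (final) / Compound: 10 µM single point / Timing: kinase reaction with compound 60 min at room temperature / Detection: ADP-Glo luminescence / Benchmarks: DMSO neutral wells and GW8510 at 20 µM as positive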
`COc1ccc(CCC(C)N2CCc3ccccc3C2)cc1` (centres undefined) was tested, and the activity score (negative = inhibition) was 3.34% (inactive). For `COc1ccc(-c2ccc(OC(=O)NC3CCS(=O)(=O)C3)cc2)cc1` (centres undefined), the activity score (negative = inhibition) was 1.32% (inactive). `CC(=O)N1CC[n+]2c(-c3ccc([N+](=O)[O-])cc3)csc21` was tested, and the activity score (negative = inhibition) was -0.11% (inactive). `COc1ccc(N(Cc2ccc(N(C)C)cc2)C(=O)c2ccc(S(C)(=O)=O)cc2)cc1` was tested, and the activity score (negative = inhibition) was 1.2% (inactive). `C=CCN1CCN(C(=O)CCCc2ccccc2)CC1` was tested, and the activity score (negative = inhibition) was 3.12% (inactive). With `Cc1cccc(-c2nc3c(c(SCC(=O)N4CCOCC4)n2)CCCC3)c1` the activity score (negative = inhibition) was -0.852% (inactive). In the case of `COc1ccccc1CNC(=O)C1CCN(S(=O)(=O)c2ccc3c(c2)OCCO3)CC1`, the activity score (negative = inhibition) is reported as -1.16% (inactive). For `CCn1cc(C(=O)NCCC(=O)NCCO)c(=O)c2cc3c(cc21)OCO3`, the activity score (negative = inhibition) was -2.21% (inactive). With `CCO[C@@H]1OC(C(=O)NC2CC2)=C[C@H](C)[C@H]1CCCO` the activity score (negative = inhibition) was 1.19% (inactive). In the case of `Cc1cc(/C=N/Nc2ccc([N+](=O)[O-])cn2)c(C)n1-c1cccc(C(=O)O)c1`, the activity score (negative = inhibition) is reported as -14.7% (inactive). With `COCc1ccc(C(=O)N2CCc3c([nH]c4ccccc34)C2c2ccccn2)s1` (centres undefined) the activity score (negative = inhibition) was 1.6% (inactive). In the case of `Oc1c(Cl)cc(Cl)cc1/C=N/c1ncn[nH]1`, the activity score (negative = inhibition) is reported as 0.992% (inactive). With `Nc1nonc1-n1nnc(C(=O)N/N=C\c2ccncc2)c1CN1CCCCC1` the activity score (negative = inhibition) was -94.2% (active). With `O=S(=O)(NC1CC1)c1ccc(F)c(F)c1` the activity score (negative = inhibition) was 1.68% (inactive). For `CC(=O)c1ccc(NC(=S)N(Cc2ccccc2)C(C)C2CC2)cc1` (centres undefined), the activity score (negative = inhibition) was -0.731% (inactive). For `Cc1cc(C)c(-c2csc(NC(=O)CCCc3nc4ccccc4c(=O)[nH]3)n2)c(C)c1`, the activity score (negative = inhibition) was 2.17% (inactive). With `COC(=O)C1=NNC2(c3ccc(C)cc3)C(=O)N(c3cccc(C)c3C)C(=O)C12` (centres undefined) the activity score (negative = inhibition) was 1.69% (inactive). For `Cc1nnc(C)c2c(C)n(N)c(C)c12`, the activity score (negative = inhibition) was 1.96% (inactive). For `CCCCC(NC(=O)c1cccc(Br)c1)C(=O)O` (centres undefined), the activity score (negative = inhibition) was -0.419% (inactive). In the case of `COc1ccc(C(=O)C2CCCN(C(=O)c3ccc(OC)o3)C2)c(C)c1` (centres undefined), the activity score (negative = inhibition) is reported as 0.0837% (inactive). With `O=C1COc2ccc(C(=O)COC(=O)C3CC(O)CN3S(=O)(=O)c3ccc(Cl)cc3)cc2N1` (centres undefined) the activity score (negative = inhibition) was 1.53% (inactive). For `CC(C)(C)c1ccc(C(=O)NNC(=O)Cc2ccccc2)cc1`, the activity score (negative = inhibition) was -1.05% (inactive). For `O=[N+]([O-])c1ccc(NCCCN2CCOCC2)c(Cl)c1`, the activity score (negative = inhibition) was -5.04% (inactive). For `Cc1cc(C)c(OCCN2CC(C)OC(C)C2)c(Br)c1` (centres undefined), the activity score (negative = inhibition) was -2.1% (inactive). With `C=CCOc1c2ccc(C(=O)N(CC)c3ccc(OC)cc3)cc2nn1C` the activity score (negative = inhibition) was 0.746% (inactive). For `Cc1ccc(S(=O)(=O)/N=S(\C)C(C)C)cc1` (centres undefined), the activity score (negative = inhibition) was -3.78% (inactive). `CN(CCC1CCOCC1)C(=O)CC1C(=O)NCCN1Cc1cccc(F)c1` (centres undefined) was tested, and the activity score (negative = inhibition) was -0.992% (inactive). With `COc1cccc(CCNC(=O)COc2cccc3c2OC(C)(C)C3)c1` the activity score (negative = inhibition) was 1.98% (inactive). With `O=C(C1CCN(S(=O)(=O)Cc2ccccc2)CC1)N1CCCc2ccccc21` the activity score (negative = inhibition) was 4.16% (inactive). With `CN(CC(=O)Nc1ccccc1Cl)C(=O)c1ccccc1SCC(=O)N1CCCC1` the activity score (negative = inhibition) was -1.62% (inactive). For `COC(=O)[C@@H]1C[C@@]2(O)[C@H](O)[C@H](O)[C@H](O)C[C@H]2N1Cc1ccc(C)s1`, the activity score (negative = inhibition) was 2.63% (inactive). With `O=C(Nc1ccccc1)Nc1nnc(COc2ccccc2F)s1` the activity score (negative = inhibition) was 0.847% (inactive). In the case of `COC(=O)Nc1ccc(S(=O)(=O)N2CCN(CCN3C(=O)C4C5C=CC(C5)C4C3=O)CC2)cc1` (centres undefined), the activity score (negative = inhibition) is reported as -3.94% (inactive). In the case of `CN(C)S(=O)(=O)c1ccc(N2CCCC2)c(C(=O)Nc2ccc(Br)cc2F)c1`, the activity score (negative = inhibition) is reported as 3.14% (inactive). `COc1ccc(C(=O)Oc2ccc(-c3nnco3)cc2)cc1S(=O)(=O)N1CCOCC1` was tested, and the activity score (negative = inhibition) was 2.99% (inactive). With `CC(C)Nc1nnc(SC(C)C(=O)N(C)C2CCCCC2)s1` (centres undefined) the activity score (negative = inhibition) was -10.4% (inactive). In the case of `N/C(=N\OC(=O)CCCC(=O)O)c1ncc(C(F)(F)F)cc1Cl`, the activity score (negative = inhibition) is reported as 1.16% (inactive). With `O=C(NCc1ccco1)C1CCCN1S(=O)(=O)c1ccccc1C(F)(F)F` (centres undefined) the activity score (negative = inhibition) was 1.38% (inactive). `O=C(NCc1cccnc1)c1cc(S(=O)(=O)N2CCOCC2)c(Cl)cc1Cl` was tested, and the activity score (negative = inhibition) was -0.415% (inactive). In the case of `CC(=O)Nc1ccccc1OC(C)C(=O)N1CCC(C)CC1` (centres undefined), the activity score (negative = inhibition) is reported as 0.974% (inactive). In the case of `O=[N+]([O-])c1ccccc1S(=O)(=O)Nc1cccc2cccnc12`, the activity score (negative = inhibition) is reported as 0.31% (inactive). `CNC(=O)NC(=O)C(OC(=O)c1cccc(S(=O)(=O)N2CCCCC2)c1)c1ccccc1` (centres undefined) was tested, and the activity score (negative = inhibition) was 1.44% (inactive). With `COc1ccc(OC)c(-c2csc(NC(=O)C3=NNC(=O)CC3)n2)c1` the activity score (negative = inhibition) was -0.495% (inactive). In the case of `O=C(O)C1CCCN1C1=NS(=O)(=O)c2ccccc21` (centres undefined), the activity score (negative = inhibition) is reported as 1.84% (inactive).

From PubChem BioAssay AID2097 (Broad Institute, 2009)
